The record followed here is ChEMBL document CHEMBL1135893, “Synthesis and mode of action of hydrophobic derivatives of the glycopeptide antibiotic eremomycin and des-(N-methyl-D-leucyl)eremomycin against glycopeptide-sensitive and -resistant bacteria” (J Med Chem, 2002).

Assay [1] relates to Staphylococcus haemolyticus. The assay is described as follows: Antibacterial activity evaluated as minimum inhibitory concentration against 602 Staphylococcus haemolyticus. Set-up: unit not given beside the values.
Assay [2] has as its system Staphylococcus aureus. As to the kind of experiment: Antibacterial activity evaluated as minimum inhibitory concentration against 3798 Staphylococcus aureus (GISA). Format: functional. Also noted: unit not given beside the values. In outline: (§1)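 Broth microdilution in Mueller Hinton broth per NCCLS procedure; repeat results usually identical, always within 2-fold. GISA strains 3797 (HIP-5836 New Jersey) and 3798 (HIP-5827 Michigan); 533 S. epidermidis and 602 S. haemolyticus are clinical isolates; vancomycin-resistant enterococci have confirmed genotype.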

Assay [3] deals with Nucleic Acid. As to the kind of experiment: Ratio UDP-MurNAc-tetrapeptide to UDP-MurNAc-Pentapeptide. Format: nucleic-acid assay.
Assay [4] relates to Enterococcus faecalis. The assay is described as follows: Antibacterial activity evaluated as minimum inhibitory concentration against 559 Enterococcus faecalis (GSE). It is filed as functional. Also noted: unit not given beside the values. Put shortly: as §1
Assay [5] has as its system Enterococcus faecium. As to the kind of experiment: Antibacterial activity evaluated as minimum inhibitory concentration against 569 Enterococcus faecium (GRE). Format: functional. Put shortly:
as §1

Assay [6] relates to Nucleic Acid. As to the kind of experiment: Inhibition of the peptidoglycan synthesis in the absence of dipeptide bonding using UDP-MurNAc-tetrapeptide. Format: nucleic-acid assay. Put shortly: (§2)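 Peptidoglycan synthesis run on filter plates with E. coli OV58 (pTA9) membranes, UDP-MurNAc-pentapeptide or UDP-MurNAc-tetrapeptide plus UDP-N-acetyl-[14C]-D-glucosamine as substrates; radiolabel incorporation into peptidoglycan measured. IC50 from at least six drug concentrations in duplicate, fitted by four-parameter logistic nonlinear regression.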

In assay [7] the test system is Staphylococcus aureus. As to the kind of experiment: Antibacterial activity evaluated as minimum inhibitory concentration against 3797 Staphylococcus aureus (GISA). It is filed as functional. Set-up: unit not given beside the values. In outline:
as §1

For assay [8], the system named is Staphylococcus epidermidis. As to the kind of experiment: Antibacterial activity evaluated as minimum inhibitory concentration against 533 Staphylococcus epidermidis. Format: functional. Put shortly: as §1
Assay [9] deals with Nucleic Acid. As to the kind of experiment: Inhibition of the peptidoglycan synthesis in the absence of dipeptide bonding using UDP-MurNAc-pentapeptide. It is filed as nucleic-acid assay. Put shortly:
as §2

For assay [10], the system named is Enterococcus faecalis. The assay is described as follows: Antibacterial activity evaluated as minimum inhibitory concentration against 560 Enterococcus faecalis (GRE). Format: functional. Put shortly: as §1
Assay [11] relates to Enterococcus faecium. The assay is described as follows: Antibacterial activity evaluated as minimum inhibitory concentration against 568 Enterococcus faecium (GSE). It is filed as functional. Put shortly: as §1

For the molecule `CCCCCCCCCCNC(=O)[C@H]1NC(=O)[C@H]2NC(=O)[C@H](NC(=O)[C@@H]3NC(=O)[C@H](CC(N)=O)NC(=O)[C@H](NC(=O)[C@@H](CC(C)C)NC)[C@H](O)c4ccc(c(Cl)c4)Oc4cc3cc(c4O[C@@H]3O[C@@H](CO)[C@H](O)[C@@H](O)[C@@H]3O[C@H]3C[C@@](C)(N)[C@@H](O)[C@@H](C)O3)Oc3cccc(c3)[C@H]2O[C@H]2C[C@@](C)(N)[C@@H](O)[C@@H](C)O2)c2ccc(O)c(c2)-c2c(O)cc(O)cc21`, the MIC in assay [1] was determined as 0.13; against Staphylococcus aureus [2], 4; in the assay on Enterococcus faecalis [4], 1; in the assay with Enterococcus faecium [5], 2; against Staphylococcus aureus [7], 4; in assay [8], 0.13. In addition, the MIC came out at 4 against Enterococcus faecalis [10] and 0.5 with Enterococcus faecium [11]. In the assay on Nucleic Acid [3], the Ratio is 5. Further, the IC50 with Nucleic Acid [6] came to 6.4 µM; in the assay on Nucleic Acid [9], 1.3 µM.
In the case of `CCCCCCCCCCN[C@]1(C)C[C@H](O[C@@H]2[C@H](Oc3c4cc5cc3Oc3ccc(cc3Cl)[C@@H](O)[C@@H](NC(=O)[C@@H](CC(C)C)NC)C(=O)N[C@@H](CC(N)=O)C(=O)N[C@H]5C(=O)N[C@H]3C(=O)N[C@H](C(=O)N[C@H](C(=O)O)c5cc(O)cc(O)c5-c5cc3ccc5O)[C@H](O[C@H]3C[C@@](C)(N)[C@@H](O)[C@@H](C)O3)c3cccc(c3)O4)O[C@@H](CO)[C@H](O)[C@H]2O)O[C@H](C)[C@@H]1O`, the MIC in assay [1] worked out at 0.5; with Staphylococcus aureus [2], 4; in the assay on Enterococcus faecalis [4] it was 0.5; with Enterococcus faecium [5], 4; in the assay on Staphylococcus aureus [7], 4; in [8], 0.5. Moreover, the MIC worked out at 8 in the assay with Enterococcus faecalis [10] and 0.5 against Enterococcus faecium [11]. Besides, the Ratio in the assay on Nucleic Acid [3] came to 7.3. In addition, the figures for the IC50 with Nucleic Acid [6] and in the assay on Nucleic Acid [9] were 13.3 µM and 1.8 µM, respectively.
As for `C[C@H]1O[C@@H](O[C@@H]2[C@H](Oc3c4cc5cc3Oc3ccc(cc3Cl)[C@@H](O)[C@@H](N)C(=O)N[C@@H](CC(N)=O)C(=O)N[C@H]5C(=O)N[C@H]3C(=O)N[C@H](C(=O)N[C@H](C(=O)O)c5cc(O)cc(O)c5-c5cc3ccc5O)[C@H](O[C@H]3C[C@@](C)(N)[C@@H](O)[C@@H](C)O3)c3cccc(c3)O4)O[C@@H](CO)[C@H](O)[C@H]2O)C[C@@](C)(NCc2ccc(-c3ccc(Cl)cc3)cc2)[C@H]1O`, the MIC in assay [1] was 4; in the assay with Staphylococcus aureus [2], 8; in the assay with Enterococcus faecalis [4], 4; with Enterococcus faecium [5], 8; in the assay on Staphylococcus aureus [7], 8; in assay [8], 4. Besides, the MIC came out at 8 in the assay on Enterococcus faecalis [10] and 4 with Enterococcus faecium [11]. Further, in the assay on Nucleic Acid [3], the Ratio was 1.2. For the same molecule, the IC50 in the assay with Nucleic Acid [6] was determined as 9.2 µM; with Nucleic Acid [9], 7.7 µM.
